Assay results: ChEMBL document CHEMBL4316595, “Synthesis and structure-activity relationship studies of parthenolide derivatives as potential anti-triple negative breast cancer agents” (Eur J Med Chem, 2019)

System: MDA-MB-231
Test: Antiproliferative activity against human MDA-MB-231 cells measured after 72 hrs by MTT assay
Format: functional, cell-based
Settings: MDA-MB-231, 72 h
Method in brief: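 MTT antiproliferation assay on human breast cancer lines MDA-MB-231, SUM-159, MCF-7 and Bcap-37 and on mouse 4T1 breast cancer cells. IC50 values were taken from the MTT read-out. Adriamycin served as the positive control.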

IC50 [µM]	SMILES
1.78	C=C1C(=O)O[C@H]2[C@H]1CC/C(COC(=O)/C=C/c1cccc(Cl)c1)=C\CC[C@@]1(C)O[C@@H]21
2.01	C=C1C(=O)O[C@H]2[C@H]1CC/C(COC(=O)/C(=C/c1cc(OC)ccc1OC)c1ccc(Br)cc1)=C\CC[C@@]1(C)O[C@@H]21
2.02	C=C1C(=O)O[C@H]2[C@H]1CC/C(COC(=O)/C=C/c1cc(OC)cc(OC)c1)=C\CC[C@@]1(C)O[C@@H]21
1.59	C=C1C(=O)O[C@H]2[C@H]1CC/C(COC(=O)/C=C/c1c(F)cccc1F)=C\CC[C@@]1(C)O[C@@H]21
1.08	C=C1C(=O)O[C@H]2[C@H]1CC/C(COC(=O)/C=C/c1cccc(C)c1)=C\CC[C@@]1(C)O[C@@H]21
2.35	C=C1C(=O)O[C@H]2[C@H]1CC/C(COC(=O)/C(C#N)=C/c1cc(OC)ccc1OC)=C\CC[C@@]1(C)O[C@@H]21
1.73	C=C1C(=O)O[C@H]2[C@H]1CC/C(COC(=O)/C=C/c1ccc(OC)cc1)=C\CC[C@@]1(C)O[C@@H]21
1.8	C=C1C(=O)O[C@H]2[C@H]1CC/C(COC(=O)/C=C/c1cccs1)=C\CC[C@@]1(C)O[C@@H]21
1.77	C=C1C(=O)O[C@H]2[C@H]1CC/C(COC(=O)/C=C/c1ccc(OC)c(OC)c1OC)=C\CC[C@@]1(C)O[C@@H]21
1.79	C=C1C(=O)O[C@H]2[C@H]1CC/C(COC(=O)/C=C/c1ccccc1C)=C\CC[C@@]1(C)O[C@@H]21
2.25	C=C1C(=O)O[C@H]2[C@H]1CC/C(COC(=O)/C(=C/c1cc(OC)ccc1OC)CC)=C\CC[C@@]1(C)O[C@@H]21
3.55	C=C1C(=O)O[C@H]2[C@H]1CC/C(COC(=O)c1c(OC)cccc1OC)=C\CC[C@@]1(C)O[C@@H]21
> 20	COC(=O)/C=C/c1c(OC)cccc1OC
7.6	COc1cccc(OC)c1/C=C/C(=O)OC/C1=C/CC[C@@]2(C)O[C@H]2[C@H]2OC(=O)[C@@H](C)[C@@H]2CC1
1.95	C=C1C(=O)O[C@H]2[C@H]1CC/C(COC(=O)/C=C/c1ccc(OC)c(OC)c1)=C\CC[C@@]1(C)O[C@@H]21
2.27	C=C1C(=O)O[C@H]2[C@H]1CC/C(COC(=O)/C=C/c1ccc(C)cc1)=C\CC[C@@]1(C)O[C@@H]21
1.96	C=C1C(=O)O[C@H]2[C@H]1CC/C(COC(=O)/C(=C/c1cc(OC)ccc1OC)c1ccc(F)cc1)=C\CC[C@@]1(C)O[C@@H]21
2.51	C=C1C(=O)O[C@H]2[C@H]1CC/C(COC(=O)/C(=C/c1cc(OC)ccc1OC)c1ccc(OC)cc1)=C\CC[C@@]1(C)O[C@@H]21
1.74	C=C1C(=O)O[C@H]2[C@H]1CC/C(COC(=O)/C=C/c1cccc(OC)c1OC)=C\CC[C@@]1(C)O[C@@H]21
1.87	C=C1C(=O)O[C@H]2[C@H]1CC/C(COC(=O)/C(=C/c1cc(OC)ccc1OC)c1ccc(SC)cc1)=C\CC[C@@]1(C)O[C@@H]21
1.59	C=C1C(=O)O[C@H]2[C@H]1CC/C(COC(=O)/C=C/c1c(Cl)cccc1Cl)=C\CC[C@@]1(C)O[C@@H]21
1.33	C=C1C(=O)O[C@H]2[C@H]1CC/C(COC(=O)/C=C/c1ccc(C(C)C)cc1)=C\CC[C@@]1(C)O[C@@H]21
2.52	C=C1C(=O)O[C@H]2[C@H]1CC/C(COC(=O)/C=C/c1ccc(C(F)(F)F)cc1)=C\CC[C@@]1(C)O[C@@H]21
7.53	C=C1C(=O)O[C@H]2[C@H]1CC/C(COC(=O)/C(=C/c1cc(OC)ccc1OC)CCC)=C\CC[C@@]1(C)O[C@@H]21

IC50 [µM]	SMILES
1.48	C=C1C(=O)O[C@H]2[C@H]1CC/C(COC(=O)/C=C/c1ccc3ccccc3c1)=C\CC[C@@]1(C)O[C@@H]21
1.32	C=C1C(=O)O[C@H]2[C@H]1CC/C(COC(=O)/C=C/c1ccc(F)cc1)=C\CC[C@@]1(C)O[C@@H]21
1.33	C=C1C(=O)O[C@H]2[C@H]1CC/C(COC(=O)/C=C/c1ccccc1Br)=C\CC[C@@]1(C)O[C@@H]21
1.87	C=C1C(=O)O[C@H]2[C@H]1CC/C(COC(=O)/C(=C/c1cc(OC)ccc1OC)c1ccc(OCC)cc1)=C\CC[C@@]1(C)O[C@@H]21
1.58	C=C1C(=O)O[C@H]2[C@H]1CC/C(COC(=O)/C=C/c1ccc(OCC)cc1)=C\CC[C@@]1(C)O[C@@H]21
2.29	C=C1C(=O)O[C@H]2[C@H]1CC/C(COC(=O)/C=C/c1ccccn1)=C\CC[C@@]1(C)O[C@@H]21
1.22	C=C1C(=O)O[C@H]2[C@H]1CC/C(COC(=O)/C=C/c1ccc(Cl)cc1)=C\CC[C@@]1(C)O[C@@H]21
1.5	C=C1C(=O)O[C@H]2[C@H]1CC/C(COC(=O)/C=C/c1c(Br)cccc1Br)=C\CC[C@@]1(C)O[C@@H]21
2.25	C=C1C(=O)O[C@H]2[C@H]1CC/C(COC(=O)/C=C/c1ccco1)=C\CC[C@@]1(C)O[C@@H]21
1.8	C=C1C(=O)O[C@H]2[C@H]1CC/C(COC(=O)/C=C/c1ccc(C#N)cc1)=C\CC[C@@]1(C)O[C@@H]21
> 50	COC(=O)/C=C/c1cc(OC)ccc1OC
2.3	C=C1C(=O)O[C@H]2[C@H]1CC/C(COC(=O)CCc1c(OC)cccc1OC)=C\CC[C@@]1(C)O[C@@H]21
5.59	C=C1C(=O)O[C@H]2[C@H]1CC/C(CO)=C\CC[C@@]1(C)O[C@@H]21
1.64	C=C1C(=O)O[C@H]2[C@H]1CC/C(COC(=O)/C=C/c1cccc(Br)c1)=C\CC[C@@]1(C)O[C@@H]21
2.01	C=C1C(=O)O[C@H]2[C@H]1CC/C(COC(=O)/C=C/c1ccc(O)c(OC)c1)=C\CC[C@@]1(C)O[C@@H]21
1.73	C=C1C(=O)O[C@H]2[C@H]1CC/C(COC(=O)/C=C/c1cccc(F)c1)=C\CC[C@@]1(C)O[C@@H]21
1.09	C=C1C(=O)O[C@H]2[C@H]1CC/C(COC(=O)/C=C/c1c(OC)cc(OC)cc1OC)=C\CC[C@@]1(C)O[C@@H]21
2.79	C=C1C(=O)O[C@H]2[C@H]1CC/C(COC(=O)/C=C/c1ccncc1)=C\CC[C@@]1(C)O[C@@H]21
1.42	C=C1C(=O)O[C@H]2[C@H]1CC/C(COC(=O)/C=C/c1ccccc1Cl)=C\CC[C@@]1(C)O[C@@H]21
1.93	C=C1C(=O)O[C@H]2[C@H]1CC/C(COC(=O)/C=C/c1ccc([N+](=O)[O-])cc1)=C\CC[C@@]1(C)O[C@@H]21
6.8	COc1ccc(OC)c(/C=C/C(=O)OC/C2=C/CC[C@@]3(C)O[C@H]3[C@H]3OC(=O)[C@@H](C)[C@@H]3CC2)c1
1.8	C=C1C(=O)O[C@H]2[C@H]1CC/C(COC(=O)/C=C/c1ccccc1F)=C\CC[C@@]1(C)O[C@@H]21
1.76	C=C1C(=O)O[C@H]2[C@H]1CC/C(COC(=O)/C(C)=C/c1cc(OC)ccc1OC)=C\CC[C@@]1(C)O[C@@H]21
1.84	C=C1C(=O)O[C@H]2[C@H]1CC/C(COC(=O)/C=C/c1cccc(OC)c1)=C\CC[C@@]1(C)O[C@@H]21
